Broadly, the IC50 is the concentration that inhibits the measured activity by half. By Ki is commonly meant the dissociation constant of the complex between target and ligand, obtained from inhibition or displacement.

A short description of assay [1]: Inhibition of recombinant Plasmodium falciparum ClpP expressed in Escherichia coli BL21(DE3) using Suc-LLVY-AMC substrate incubated for 3 to 6 hrs by fluorimetric assay. The procedure, abridged: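 The protease domain of PfClpP (aa 168–370) was His-tagged in pET28a, expressed in E. coli BL21(DE3) with 1 mM IPTG at 37 °C for 3–4 h, Ni-NTA purified and BCA quantified. Assay used 13 µM enzyme in 0.1 M sodium acetate pH 7.0 with 1.0 mM DTT and 50 µM Suc-LLVY-AMC final. AMC fluorescence (ex 355/em 460) was followed continuously for 3–6 h at RT; IC50 by curve fitting.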

Assay [2] has as its system Plasmodium falciparum. Kind of assay: Antimalarial activity against Plasmodium falciparum 3D7 assessed as inhibition of parasite growth incubated for 96 hrs in presence of 4% haematocrit by SYBR green dye based assay. It is filed as functional, organism-based. Summed up: (§1)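 P. falciparum 3D7 in RPMI with 0.5% albumax at 4% haematocrit, sorbitol-synchronized, starting parasitaemia ~1%. Compound added at final 0–100 µM, with DMSO in control wells. Growth ran 96 h and was read by SYBR green DNA-dye fluorescence. Triplicate wells, experiment repeated twice; IC50 derived from these.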

The subject of assay [3] is Plasmodium falciparum. The assay is described as follows: Antimalarial activity against Plasmodium falciparum 3D7 assessed as reduction in mature schizonts formation after 60 hrs post infection. The class given is functional, organism-based.
Assay [4] concerns Plasmodium falciparum. Kind of assay: Effect on apicoplast development in ACP-GFP expressing Plasmodium falciparum D10 at 10 uM measured during first cycle by DAPI dye based confocal laser-scanning microscopy. The class given is functional, organism-based. The procedure, abridged:
(§2)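 D10 ACP-GFP parasites were grown like 3D7 with 100 nM pyrimethamine, and ring stages (8–10 hpi) were treated with compound. Parasites were sampled at 36/40 hpi and 72 hpi, DAPI-stained at 2 µg/mL final for 30 min at 37 °C, and imaged by confocal microscopy for apicoplast GFP morphology.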

Assay [5] relates to Plasmodium falciparum. Kind of assay: Inhibition of apicoplast development in ACP-GFP expressing Plasmodium falciparum D10 at 10 uM measured during second cycle by DAPI dye based confocal laser-scanning microscopy. The class given is functional, organism-based. The procedure, abridged: as §2
For assay [6], the system named is Plasmodium falciparum. The assay is described as follows: Inhibition of apicoplast growth in ACP-GFP expressing Plasmodium falciparum D10 at 10 uM measured during second cycle by DAPI dye based confocal laser-scanning microscopy. The class given is functional, organism-based. Summed up: as §2
Assay [7] deals with Plasmodium falciparum. The assay is described as follows: Inhibition of apicoplast development in ACP-GFP expressing Plasmodium falciparum D10 assessed as induction of round stump-like structures at 10 uM measured at 72 hrs post dose by DAPI dye based confocal laser-scanning microscopy. The class given is functional, organism-based. Summed up: as §2
The subject of assay [8] is Plasmodium falciparum. The assay is described as follows: Inhibition of apicoplast development in ACP-GFP expressing Plasmodium falciparum D10 assessed as induction of round stump-like structures at 10 uM measured at 90 to 96 hrs post dose by DAPI dye based confocal laser-scanning microscopy. The class given is functional, organism-based.
The subject of assay [9] is Plasmodium falciparum. Kind of assay: Effect on nuclear division in ACP-GFP expressing Plasmodium falciparum D10 apicoplast at 10 uM measured at 96 hrs post dose by DAPI dye based confocal laser-scanning microscopy. It is filed as functional, organism-based.
For assay [10], the system named is HeLa. The assay is described as follows: Cytotoxic activity against human HeLa cells assessed as reduction in cell viability incubated for 48 hrs by MTT assay. On the technique in general: Tetrazolium assays rely on reduction of a dye to a coloured formazan, in cell work by metabolically active cells.
Assay [11] in a line: Ratio of IC50 for inhibition of recombinant Plasmodium falciparum ClpP expressed in Escherichia coli BL21(DE3) to IC50 for antimalarial activity against Plasmodium falciparum 3D7.
Assay [12] concerns Plasmodium falciparum. The assay is described as follows: Antimalarial activity against Plasmodium falciparum 3D7 assessed as inhibition of parasite growth at 100 uM incubated for 96 hrs in presence of 4% haematocrit by SYBR green dye based assay. The class given is functional, organism-based. The procedure, abridged:
as §1

The mark [13] stands for this setting: Plasmodium falciparum, 3D7, 96 h, read-out: IC50.

Activity calls are given as the source filed them. The rule behind the calls is not given here. Where a SMILES comes first, the peptide text is derived from it. The star is where a group is joined. Cbz = O=C(OCc1ccccc1)*; OBn = c1ccc(CO*)cc1 Some results are limits rather than exact numbers.

For the compound `O=C(CSc1ncc(C(=O)NCCCc2ccccc2)c(=O)n1Cc1ccccc1)c1ccccc1`, the figures for the IC50 in [1] and in assay [2] (setting [13]) were 24 µM and 20 µM, respectively. Besides, in assay [1] (read-out: Ki), the Ki worked out at 10 µM.
With `CCCOc1ccc(-c2nn(-c3ccccc3)cc2/C=C2\SC(=S)N(CCc3ccccc3)C2=O)cc1F`, in assay [1], the IC50 was over 100 µM and the Ki result is reported as “Not Active”. Besides, the IC50 result in assay [2] is reported as “Not Active”.
In the case of `CCN(CC)c1ccc(C(=O)CSc2ncc(C(=O)NCCCc3ccccc3)c(=O)n2Cc2ccccc2)cc1`, in [1], the IC50 is over 100 µM and the Ki result was “Not Active”. The 50% inhibitory concentration (IC50) in [2] (setting [13]) was 9.2 µM.
Consider `O=C(CSc1ncc(C(=O)NCCCc2ccccc2)c(=O)n1Cc1ccccc1)c1ccc(O)cc1`, for which the IC50 came to 53 µM in assay [1] and 9.2 µM in assay [2] (setting [13]). Also, in assay [1] (read-out: Ki), the Ki came to 21.6 µM.
Taken in the same sequence, the figures for `O=C(NCCCc1ccccc1)c1cnc(SCCN2CCOCC2)[nH]c1=O` were 44 µM, 22 µM and 18 µM.
Take `CCc1ccc(CSc2ncc(Cl)c(C(=O)NCCC(=O)Nc3ccc(Cl)cc3)n2)cc1`: the IC50 was over 100 µM in assay [1] and “Not Active” in [2]. Also, in assay [1], the Ki result is reported as “Not Active”.
Take `CC(CCc1ccccc1)NC(=O)CSc1nc2sc3c(c2c(=O)n1CCc1ccccc1)CC(C(C)C)OC3` (stereo unspecified): the 50% inhibitory concentration (IC50) was found to be 23 µM in assay [1] and 25 µM in assay [2] (setting [13]). Moreover, the inhibition constant Ki in assay [1] (read-out: Ki) was found to be 9 µM.
For `CCCCOc1ccc(-c2nn(-c3ccccc3)cc2/C=C(\C#N)C(=O)NCc2ccco2)c(C)c1`, the figures for the IC50 in assay [1] and in assay [2] were over 100 µM and “Not Active”, respectively. Further, the Ki entry in assay [1] was “Not Active”.
With `O=C(NCCCc1ccccc1)c1cnc(SCCN2CCOCC2)n(Cc2ccccc2)c1=O`, the values for the IC50 in assay [1], in [2] (setting [13]) and in [10] were 10.5 µM, 9 µM and over 5000 µM, respectively. Also, the Ki in assay [1] (read-out: Ki) came out at 2.3 µM. The result in assay [3], in assay [7] and in [8] was Active. Moreover, the outcome in [4] and in assay [9] was inactive. For the same compound, in assay [5], the inhibition entry is “Active”. In addition, the “growth inhibition (GI)” value in assay [6] is “Active”.
As to `Cc1cc(SCC(=O)NNC(=O)Cc2ccccc2)nc(SCC(=O)c2ccc(C#N)cc2)n1`, the IC50 worked out at 37.4 µM in assay [1] and 12.4 µM in assay [2] (setting [13]). Moreover, in [1] (read-out: Ki), the Ki stood at 15.3 µM.
Consider `O=C(COc1ccccc1)Nc1cc(NC(=O)COc2ccccc2)cc(C(=O)Nc2nccs2)c1`, for which the IC50 in assay [1] is 88 µM; in assay [2], “Not Active”. For the same compound, the Ki in assay [1] (read-out: Ki) stood at 36 µM.
`COc1cccc(NC(=O)CSc2nc3sc4c(c3c(=O)n2CCc2ccccc2)CC(C(C)C)OC4)c1` (stereo unspecified): in assay [1], the IC50 was over 100 µM and the Ki result is given as “Not Active”. Also, the IC50 result in [2] is on record as “Not Active”.
For `COc1ccc(C(=O)CSc2ncc(C(=O)NCCCc3ccccc3)c(=O)n2Cc2ccccc2)cc1`, the IC50 in assay [1] came out at 45 µM; in assay [2] (setting [13]), 2.4 µM. Also, the Ki in assay [1] (read-out: Ki) came out at 18 µM. The Ratio IC50 in assay [11] stood at 20.
On to `O=C(O)c1cnc2n(c1=O)CC(c1ccccc1)=C(CN1CCOCC1)S2`, for which the IC50 is over 100 µM in [1] and 11 µM in assay [2] (setting [13]). Also, the Ki entry in [1] was “Not Active”.
For `CCOC(=O)CSc1ncc(C(=O)NCCCc2ccccc2)c(=O)n1Cc1ccccc1`, the IC50 in assay [1] was determined as 58.3 µM; in [2] (setting [13]) it was 15.9 µM. Moreover, the Ki in assay [1] (read-out: Ki) was found to be 23.8 µM.
As for `CCOC(=O)c1cnc(SCCN2CCOCC2)n(CC(=O)c2ccccc2)c1=O`, the IC50 was determined as 40 µM in assay [1] and 19 µM in assay [2] (setting [13]). The Ki in assay [1] (read-out: Ki) amounted to 16 µM.
As to `COc1ccc(C(=O)CSc2nc(C)cc(SCC(=O)NNC(=O)Cc3ccccc3)n2)cc1`, the IC50 in [1] worked out at 34.7 µM; in [2] (setting [13]) it was 11.8 µM. Also, in assay [1] (read-out: Ki), the Ki amounted to 14.2 µM.
As for `CCOC(=O)c1cnc(SCCN2CCOCC2)[nH]c1=O`, the concentration for half-maximal inhibition (IC50) was over 100 µM in assay [1] and “Not Active” in [2]. The Ki entry in assay [1] is on record as “Not Active”.
`CC(C)C1Cc2c(sc3nc(SCC(=O)NCc4ccccc4)n(CCc4ccccc4)c(=O)c23)CO1` (stereo unspecified): the 50% inhibitory concentration (IC50) in [1] is over 100 µM; in [2], “Not Active”. In addition, in [1], the Ki result was “Not Active”.
With `Cc1cc(SCC(=O)NNC(=O)Cc2ccccc2)nc(SCC(=O)c2ccccc2)n1`, the IC50 was determined as 26 µM in assay [1] and 75 µM in assay [2] (setting [13]). Besides, in assay [1] (read-out: Ki), the inhibition constant (Ki) was determined as 11 µM.
On to `CCCc1cc(=O)oc2cc(OCC(=O)N[C@@H](CSCc3ccccc3)C(=O)O)ccc12`, for which, in assay [1], the IC50 is over 100 µM and the Ki entry is “Not Active”. The IC50 result in assay [2] is listed as “Not Active”.
In the case of `O=C(CSc1ncc(C(=O)NCCCc2ccccc2)c(=O)n1Cc1ccccc1)NNC(=O)Cc1ccccc1`, the IC50 in assay [1] is 72.6 µM; in assay [2] it was “Not Active”. Besides, the inhibitory constant (Ki) in assay [1] (read-out: Ki) was 29.5 µM. Further, in assay [12], the inhibition entry is “inactive”.
In the case of `O=C(NCCCc1ccccc1)c1cnc(SCC(=O)N2CCOCC2)n(Cc2ccccc2)c1=O`, the figures for the concentration for half-maximal inhibition (IC50) in [1] and in assay [2] (setting [13]) were 46 µM and 11.7 µM, respectively. For the same compound, the inhibition constant (Ki) in assay [1] (read-out: Ki) stood at 18.8 µM.
Take `O=C(CNC(=O)OCc1ccccc1)N[C@@H](CCC(=O)OCc1ccccc1)C(=O)OCc1ccccc1` (Cbz-Gly-Glu(OBn)-OBn): in [1], the IC50 was over 100 µM and the Ki entry was “Not Active”. Moreover, the concentration for half-maximal inhibition (IC50) entry in [2] is on record as “Not Active”.
As for `Cc1cc(SCC(=O)NNC(=O)Cc2ccccc2)nc(SCC(=O)N2CCOCC2)n1`, the IC50 came to 28.8 µM in assay [1] and 17.3 µM in assay [2] (setting [13]). In addition, the Ki in assay [1] (read-out: Ki) worked out at 11.8 µM.
With `CCc1nnc(NC(=O)CSc2nnc(-c3cc4ccccc4cc3O)n2CCOC)s1`, the IC50 in [1] worked out at 30 µM; in [2] (setting [13]) it was 27 µM. In addition, the inhibitory constant (Ki) in [1] (read-out: Ki) was 12.1 µM.
Consider `N#Cc1ccc(C(=O)CSc2ncc(C(=O)NCCCc3ccccc3)c(=O)n2Cc2ccccc2)cc1`, for which, in assay [1], the IC50 was over 100 µM and the Ki entry is “Not Active”. Besides, the IC50 in [2] (setting [13]) came to 13.7 µM.
As for `O=C(CSc1nc(SCC(=O)NCc2ccco2)nc(SCC(=O)NCc2ccco2)n1)NCc1ccco1`, the figures for the IC50 in [1] and in assay [2] were 92 µM and “Not Active”, respectively. Also, the Ki in assay [1] (read-out: Ki) stood at 38 µM.
In the case of `Cc1cc(SCC(=O)NNC(=O)Cc2ccccc2)nc(SCCN2CCOCC2)n1`, the IC50 in [1] stood at 30.3 µM; in assay [2] (setting [13]), 14.4 µM. In addition, in assay [1] (read-out: Ki), the Ki was found to be 12.3 µM.
For `CCOC(=O)c1cnc(SCC(=O)NNC(=O)Cc2ccccc2)[nH]c1=O`, the IC50 in assay [1] turned out to be 42 µM; in assay [2] (setting [13]) it was 82.5 µM. For the same compound, in [1] (read-out: Ki), the Ki stood at 17 µM.
As to `CCN(CC)c1ccc(C(=O)CSc2nc(C)cc(SCC(=O)NNC(=O)Cc3ccccc3)n2)cc1`, the IC50 stood at 28.3 µM in assay [1] and 12.1 µM in [2] (setting [13]). Besides, the Ki in assay [1] (read-out: Ki) turned out to be 11.6 µM.
Take `COc1ccc(CNC(=O)C(=O)N/N=C/c2ccc(CNS(=O)(=O)c3ccc(Br)cc3)o2)cc1`: in assay [1], the IC50 was over 100 µM and the Ki result is listed as “Not Active”. Further, in assay [2], the IC50 result is on record as “Not Active”.

(Values after ChEMBL document CHEMBL4177574, “A novel class of Plasmodial ClpP protease inhibitors as potential antimalarial agents” (Bioorg Med Chem, 2017).)
